Source: PubChem (The Scripps Research Institute Molecular Screening Center)
OX1R antag-1: OX1R (HCRTR1) antagonists, primary screen, fluorescence, CHO/OX1R cells, Fluo-8 calcium, orexin A | AID 434989, 2010 | inhibition, % at 5 µM | Orexin/Hypocretin receptor type 1 (Homo sapiens), O43613 | Fluo-8 calcium fluorescence | hit rate 0.43% among 330,000;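 active = inhibition above its plate's threshold, mean inhibition of all tested compounds on the plate plus 3 SD, cut at about 37% in these data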;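 note: 0% = orexin A challenge wells and 100% = SB-334867-A antagonist wells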
CHO parental Ca: ATP-evoked calcium signal inhibitors, parental CHO, primary screen, counter-screen for OX1R antagonist project, cell-based, fluorescence, Fluo-8 calcium dye; inhibition, % at 5.6 µM; parental CHO-K1, ATP-induced calcium, Fluo-8 fluorescence; hit rate 0.63% among 330,000;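 active = inhibition above that plate's mean sample inhibition plus 3 SD, cut at about 26% in these data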;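 note: 0% = ATP-challenged DMSO wells and 100% = DMSO wells without ATP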
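test system = CHO parental line | reagent = ATP stimulus | measured by = intracellular calcium via Fluo-8 no-wash fluorescent dye | control set = ATP and no-ATP DMSO wells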
GPR7 antag: GPR7 receptor antagonists, primary screen, cell-based, fluorescence, single concentration | Neuropeptides B/W receptor type 1 (Homo sapiens), P48145 | GPR7-expressing cells, fluorescence antagonist assay | inhibition, % at 4.4 µM | hit rate 1.1% among 290,000 | AID 1861, 2009; in the data active = inhibition above about 16%, passing the limit was not always enough;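 note: cells stimulated with the agonist NPW; 0% = agonist with vehicle and 100% = vehicle without agonist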
Target sequence (P48145 whole entry, looked up): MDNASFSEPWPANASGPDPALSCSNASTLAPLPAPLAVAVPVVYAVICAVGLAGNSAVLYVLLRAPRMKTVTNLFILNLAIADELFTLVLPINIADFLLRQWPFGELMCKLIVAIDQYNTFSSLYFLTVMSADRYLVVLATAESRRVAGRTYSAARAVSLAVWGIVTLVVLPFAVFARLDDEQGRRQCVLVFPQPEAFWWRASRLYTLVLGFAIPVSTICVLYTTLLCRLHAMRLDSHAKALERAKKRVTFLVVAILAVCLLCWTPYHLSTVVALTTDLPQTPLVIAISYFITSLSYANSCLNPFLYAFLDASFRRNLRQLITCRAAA
GalR3 antagonist: GalR3 antagonists in HEK293 cells, primary screen, cell-based, fluorescence readout; Galanin receptor type 3 (Homo sapiens), O60755; HEK293 GalR3-CNG cAMP membrane potential fluorescence; galR3 body fused to GalR1 C-terminus; inhibition, % at 3 µM; hit rate 0.44% among 360,000; AID 651719, 2012;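 active = inhibition above the screen-wide average plus 3 SD, cut at about 13% in these data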;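 note: forskolin and galanin both at EC90 stimulate the cells; cAMP rise reported by CNG channel membrane potential dye signal; 0% = forskolin plus galanin with DMSO and 100% = forskolin alone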
Target sequence (O60755 1-299 limits assumed): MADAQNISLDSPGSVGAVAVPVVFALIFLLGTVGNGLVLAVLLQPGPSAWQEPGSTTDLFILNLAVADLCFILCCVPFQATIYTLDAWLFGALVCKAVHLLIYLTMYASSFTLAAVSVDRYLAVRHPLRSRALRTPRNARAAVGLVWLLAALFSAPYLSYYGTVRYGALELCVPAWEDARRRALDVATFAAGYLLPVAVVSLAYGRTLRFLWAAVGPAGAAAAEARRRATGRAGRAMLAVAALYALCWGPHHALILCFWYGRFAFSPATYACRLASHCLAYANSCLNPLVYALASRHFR
OX1R antag-2: antagonists of human orexin 1 receptor (OX1R); inhibition, % at 6.6 µM; OX1R-expressing cells, FRET antagonist read-out; hit rate 1.8% among 330,000; AID 485270, 2010; Orexin/Hypocretin receptor type 1 (Homo sapiens), O43613; in the data active = inhibition mostly above about 38%, no sharp cut-off; inactive = mostly below about 40%;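 note: 0% = agonist challenge alone and 100% = reference antagonist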
An asterisk follows results filed as active. Only some compounds are listed: those with a hit (about 3.1% of all), similar ones and a draw of the others.

Screening C[C@H]1CC[C@@]2(O[C@H](CCO)C[C@H](O)[C@H]2O)O1 returned OX1R antag-1 3, CHO parental Ca -7, GalR3 antagonist -6 and OX1R antag-2 19.
`COc1ccc(-c2ccc3c(=O)cc(-c4ccsc4)oc3c2)cn1` gave OX1R antag-1 14, CHO parental Ca -16, GalR3 antagonist -3 and OX1R antag-2 63*.
O=C(NCCCn1ccnc1)C(=O)NCC(c1ccco1)N1CCN(c2ccc(F)cc2)CC1 (stereo not given) was read as OX1R antag-1 -12, CHO parental Ca -22, GPR7 antag -2, GalR3 antagonist 13* and OX1R antag-2 11.
For CCc1cccc(NC(=O)CSCc2nc3sc(C)c(C)c3c(=O)[nH]2)c1 the results were OX1R antag-1 -13, CHO parental Ca -19, GalR3 antagonist -4 and OX1R antag-2 8.
Screening O=C(c1ccc(Cl)cc1)N1N=CCC1(O)c1ccc(Cl)cc1 (stereo not given) returned OX1R antag-1 -22, CHO parental Ca -7, GPR7 antag -2, GalR3 antagonist -2 and OX1R antag-2 20.
`Cc1ccc(SCCCCN2C(=O)NC(C)(C)C2=O)cc1` gave OX1R antag-1 -24, CHO parental Ca -9, GPR7 antag -8, GalR3 antagonist -3 and OX1R antag-2 5.
Cc1nn(CC(=O)NC2(C)CCS(=O)(=O)C2)c(C)c1S(=O)(=O)N(C)C (stereo not given) was read as OX1R antag-1 0, CHO parental Ca -3, GalR3 antagonist -5 and OX1R antag-2 6.
`CC(=O)OC1CC2(C)/C(=N\O)CCC2C2CCc3cc(O)ccc3C12` (stereo not given) gave GPR7 antag 7 and GalR3 antagonist -8.
Screening CC(C)(C)c1ccc(C(=O)Nc2ccc(NC(=O)C(=O)O)cc2)o1 returned OX1R antag-1 -8, CHO parental Ca 3, GPR7 antag -7, GalR3 antagonist 2 and OX1R antag-2 -4.
`CCCN1C(=O)/C(=C\C=C2/Sc3ccccc3N2CCO)SC1=S` gave OX1R antag-1 10, CHO parental Ca -22, GPR7 antag -3, GalR3 antagonist -6 and OX1R antag-2 31.
CC(C)c1ccc(NC(=O)N2CCc3ccccc3C2)cc1 was read as OX1R antag-1 -31, CHO parental Ca -14, GPR7 antag 41*, GalR3 antagonist -6 and OX1R antag-2 9.
`O=C(CS(=O)(=O)c1ccc(F)cc1)Nc1nnc(-c2ccccc2Cl)o1` gave OX1R antag-1 -11, CHO parental Ca -12, GalR3 antagonist -2 and OX1R antag-2 45*.
Screening Cc1cccn2c(=O)c3cc(C(=O)NCc4ccccc4)c(=N)n(CCCN4CCOCC4)c3nc12 returned GalR3 antagonist -4.
CCCCn1c(SCC(=O)Nc2cc(NC(=O)c3ccco3)ccc2C)nc2ccccc2c1=O was read as OX1R antag-1 -12, CHO parental Ca -11, GPR7 antag 1, GalR3 antagonist -5 and OX1R antag-2 41*.
Screening O=C(NCC1CCCN1S(=O)(=O)c1cccs1)c1ccc(F)c(F)c1 (stereo not given) returned OX1R antag-1 -20, CHO parental Ca -18, GalR3 antagonist -2 and OX1R antag-2 24.
O=C(O)[C@@H]1CCCN(S(=O)(=O)c2cccc3cccnc23)C1 was read as OX1R antag-1 -7, CHO parental Ca -5, GalR3 antagonist -2 and OX1R antag-2 12.
Screening C=CCNC(=S)N1CCC(C(=O)c2ccc(Cl)cc2)CC1 returned OX1R antag-1 -9, CHO parental Ca 2, GPR7 antag -8, GalR3 antagonist -5 and OX1R antag-2 5.
For CCC(C)(C)NC(=O)c1ccc(S(=O)(=O)N2CCCCCC2)cc1 the results were OX1R antag-1 -12, CHO parental Ca 6, GPR7 antag 4, GalR3 antagonist 4 and OX1R antag-2 8.
For CCC1Sc2ccc(S(=O)(=O)CCC(=O)Nc3ccc(C(=O)OC)cc3)cc2NC1=O (stereo not given) the results were OX1R antag-1 -22, CHO parental Ca 100*, GPR7 antag -4, GalR3 antagonist -6 and OX1R antag-2 -4.
O=C(c1ccccc1)N1CCN(C(=O)c2ccc([N+](=O)[O-])cc2)CC1 was read as OX1R antag-1 -2, CHO parental Ca -4, GPR7 antag -9, GalR3 antagonist 5 and OX1R antag-2 57.
For CC1(C)Cc2cccc(OCC(=O)OCc3nnc(-c4ccc([N+](=O)[O-])cc4)o3)c2O1 the results were OX1R antag-1 -7, CHO parental Ca -2, GalR3 antagonist -5 and OX1R antag-2 50*.
`COc1ccc(-c2nc3ccc(C)cn3c2NCc2ccccc2)cc1SC1CCCCC1` gave OX1R antag-1 77*, CHO parental Ca 94* and OX1R antag-2 18.
Screening NS(=O)(=O)c1ccc(CNC(=O)/C=C/c2cccc([N+](=O)[O-])c2)cc1 returned OX1R antag-1 -11, CHO parental Ca -10, GPR7 antag -24, GalR3 antagonist 2 and OX1R antag-2 15.
O=C(NCCc1ccc(F)cc1)C(=O)NCC1CCCN1S(=O)(=O)c1cccs1 (stereo not given) was read as OX1R antag-1 16, CHO parental Ca -20, GalR3 antagonist -3 and OX1R antag-2 69*.
COc1cc(CN(CC(C)C)S(=O)(=O)c2ccccc2Br)cc(OC)c1 was read as OX1R antag-1 35, CHO parental Ca -20, GalR3 antagonist -6 and OX1R antag-2 34*.
Screening CC(/C=N/NC(=O)c1cc(-c2ccc(C)o2)[nH]n1)=C\c1ccccc1 returned OX1R antag-1 2, CHO parental Ca -14, GPR7 antag -9, GalR3 antagonist -7 and OX1R antag-2 59*.
For COc1ccc(OC)c(C(=O)NC2CCSc3ccccc32)c1 (stereo not given) the results were OX1R antag-1 -21, CHO parental Ca -24, GPR7 antag -1, GalR3 antagonist -8 and OX1R antag-2 47*.
For COC(=O)[C@]12CCCCC=C1N(Cc1ccc(Cl)cc1Cl)C(=O)[C@H](CC(=O)NCc1ccc(C)o1)C2 the results were GalR3 antagonist -6.
Screening CC(C)(C)c1ccc(S(=O)(=O)N2CCCCC2)cc1 returned OX1R antag-1 -22, CHO parental Ca -15, GPR7 antag 1, GalR3 antagonist -1 and OX1R antag-2 13.
`Cc1ccsc1/C=N/n1c(-c2ccccn2)n[nH]c1=S` gave OX1R antag-1 -1, CHO parental Ca -3, GPR7 antag -8, GalR3 antagonist 6 and OX1R antag-2 10.
Screening COCCNC(=O)c1ccc2c3n(nc2c1)-c1ccc(C)cc1CO3 returned OX1R antag-1 -13, CHO parental Ca -20, GalR3 antagonist -3 and OX1R antag-2 64*.
For Cc1nc2ccccc2c2oc(C(=O)N3CCc4ccccc4C3)cc12 the results were OX1R antag-1 -12, CHO parental Ca -11, GPR7 antag -3, GalR3 antagonist -1 and OX1R antag-2 35*.
